Where “and” joins values, the source holds several entries; their conditions need not be identical. Equal entries are not always repeated. Where two headings read alike, the source gives them in different places.
Legend:
[1] = system: CHLA-9 Ewing sarcoma cell line; assay: DIMSCAN in vitro testing, 96 h; assay type: cell-based; conditions: for IC50: 96 h
How it was run: (§1)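 Neuroblastoma and Ewing sarcoma lines, STR-verified and maintained as in the originators' reports. Exposed for 96 h to test compound (DMSO stock diluted in medium) at 1 nM–10 μM. Viable cells quantified by fluorescein diacetate fluorescence with DIMSCAN digital image microscopy. Absolute IC50 = concentration giving 50% growth inhibition vs controls. Relative IC50 = concentration giving 50% of the maximum inhibitory effect.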

[2] = system: CHLA-32 Ewing sarcoma cell line; assay: DIMSCAN in vitro testing, 96 h; assay type: cell-based; conditions: for IC50: 96 h
How it was run: as §1

[3] = system: SK-N-BE(1) neuroblastoma cell line; assay: DIMSCAN in vitro testing, 96 h; assay type: cell-based; conditions: for IC50: Neuroblastoma cell, 96 h
[4] = system: PPTP in vivo xenograft models; assay: Objective responses by AURKA copy number; set-up: species or system mice; conditions: MTD
[5] = Plasma pharmacokinetics after a single oral dose, LC/MS/MS; assay type: in vivo, non-tumored scid mice; conditions: scid, mouse
[6] = system: CHLA-122 neuroblastoma cell line; assay: DIMSCAN in vitro testing, 96 h; assay type: cell-based; conditions: for IC50: Neuroblastoma cell, 96 h
How it was run: as §1

[7] = system: CHLA-56 Ewing sarcoma cell line; assay: DIMSCAN in vitro testing, 96 h; assay type: cell-based
How it was run: as §1

[8] = system: NB-1643 Neuroblastoma xenograft; assay type: in vivo, mice
How it was run: (§2)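 Female CB17 scid mice bearing subcutaneous tumors, 10 per group. Dosed by oral gavage twice daily, 5 days weekly for 6 weeks, at 20.8, 10.4, 5.2 or 2.6 mg/kg, in 10% 2-hydroxypropyl-β-cyclodextrin/1% sodium bicarbonate. Event = quadrupled tumor volume; EFS by Kaplan–Meier, exact log-rank test. Per-mouse scores PD/SD/PR (≥50% regression)/CR (<0.10 cm3)/MCR; group median reported. PR, CR and MCR count as objective responses.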

[9] = system: SMS-MSN neuroblastoma cell line; assay: DIMSCAN in vitro testing, 96 h; assay type: cell-based; conditions: for IC50: Neuroblastoma cell, 96 h
How it was run: as §1

[10] = system: SK-N-BE(2) neuroblastoma cell line; assay: DIMSCAN in vitro testing, 96 h; assay type: cell-based; conditions: minimum T/C
How it was run: as §1

[11] = system: Rh65 ALV Rhabdomyosarcoma xenograft; assay type: in vivo, mice
How it was run: as §2

[12] = system: CHLA-258 Ewing sarcoma cell line; assay: DIMSCAN in vitro testing, 96 h; assay type: cell-based; conditions: for IC50: 96 h
How it was run: as §1

[13] = system: CHLA-119 neuroblastoma cell line; assay: DIMSCAN in vitro testing, 96 h; assay type: cell-based; conditions: for IC50: Neuroblastoma cell, 96 h
How it was run: as §1

[14] = system: NB-1771 Neuroblastoma xenograft; assay type: in vivo, mice
How it was run: as §2

[15] = system: COG-E-352 Ewing sarcoma cell line; assay: DIMSCAN in vitro testing, 96 h; assay type: cell-based; conditions: for IC50: 96 h
How it was run: as §1

[16] = system: SMS-KCNR neuroblastoma cell line; assay: DIMSCAN in vitro testing, 96 h; assay type: cell-based; conditions: for IC50: 96 h
How it was run: as §1

`COc1cc(Nc2ncc3c(n2)-c2ccc(Cl)cc2C(c2c(F)cccc2OC)=NC3)ccc1C(=O)O` [MLN8237] showed an IC50 ([1]; read-out: Absolute IC50) of 18 nM, an IC50 ([1]; read-out: Relative IC50) of 16 nM and a Ymin ([1]; CHLA-9, minimum T/C) of 4.2%. For the same compound, the IC50 ([2]; read-out: Absolute IC50) was 136 nM, the IC50 ([2]; read-out: Relative IC50) was 92 nM and the Ymin ([2]; CHLA-32, minimum T/C) was 13.1%. For the same compound, the IC50 ([3]; read-out: Absolute IC50) was 28 nM, the IC50 ([3]; read-out: Relative IC50) was 24 nM and the Ymin ([3]; SK-N-BE(1), minimum T/C) was 4.0%. For the same compound, the “objective responses in tumors with decreased AURKA copy number” value [4] was 5/8, the “objective responses in tumors with increased AURKA gene copy number” value [4] was 2/14 and 2 and the concentration at 12 h ([5]; oral, 10 mg/kg) was 1200 nM. The concentration at 12 h ([5]; oral, 10.4 mg/kg) was 1200 nM, the AUC(0-t) ([5]; po, 10 mg/kg) was 39 µM·h and the Cmax ([5]; po, 10 mg/kg, C max, single oral 10 mg/kg, mice) was 15800 nM. It also gave an AUC(0-t) ([5]; po, 10.4 mg/kg) of 60.3 µM·h, a Cmax ([5]; po, 10.4 mg/kg) of 24800 nM and a Tmax ([5]; po, 10.4 mg/kg) of 30 min. It also gave an AUC(0-t) ([5]; po, 20.8 mg/kg) of 78.4 µM·h, a Tmax ([5]; po, 20.8 mg/kg) of 30 min and a concentration at 12 h ([5]; po, 20.8 mg/kg) of 1800 nM. It also gave a Ymin ([6]; CHLA-122, minimum T/C) of 0.6%, an IC50 ([6]; read-out: Absolute IC50) of 19 nM and an IC50 ([6]; read-out: Relative IC50) of 17 nM. For the same compound, the IC50 ([7]; 96 h) was over 10000 nM, the Ymin ([7]; CHLA-56, minimum T/C) was 48.1% and the “EFS T/C” value ([8]; 2.6 mg/kg) was 1.2. The EFS activity ([8]; 2.6 mg/kg) was “Low”, the “Estimate of median time to event” value ([8]; 2.6 mg/kg) was 20.3 days and the Median group response ([8]; 2.6 mg/kg) was “PD1 (if the TGD value ≤1.5, that mouse was considered PD1)”. For the same compound, the Response activity ([8]; 2.6 mg/kg) was “Low”, the “Tumor volume T/C” value ([8]; 2.6 mg/kg) was 1.01 and the “Median RTV/hCD45 at end of study” value ([8]; 2.6 mg/kg) was over 4. For the same compound, the “EFS T/C” value ([8]; 5.2 mg/kg) was over 2.4, the EFS activity ([8]; 5.2 mg/kg) was “High” and the Response activity ([8]; 5.2 mg/kg) was “High”. For the same compound, the “Tumor volume T/C” value ([8]; 5.2 mg/kg) was 0.38, the “Median RTV/hCD45 at end of study” value ([8]; 5.2 mg/kg) was 0.4 and the “EFS T/C” value ([8]; 10.4 mg/kg) was over 2.4. For the same compound, the EFS activity ([8]; 10.4 mg/kg) was “High”, the Median group response ([8]; 10.4 mg/kg) was “MCR” and the Response activity ([8]; 10.4 mg/kg) was “High”. For the same compound, the “Tumor volume T/C” value ([8]; 10.4 mg/kg) was 0.30, the “Median RTV/hCD45 at end of study” value ([8]; 10.4 mg/kg) was 0.0 and the “EFS T/C” value ([8]; 20.8 mg/kg) was over 2.4. For the same compound, the EFS activity ([8]; 20.8 mg/kg) was “High”, the Median group response ([8]; 20.8 mg/kg) was “MCR” and the Response activity ([8]; 20.8 mg/kg) was “High”. For the same compound, the “Tumor volume T/C” value ([8]; 20.8 mg/kg) was 0.14, the “Median RTV/hCD45 at end of study” value ([8]; 20.8 mg/kg) was 0.0 and the IC50 ([9]; read-out: Absolute IC50) was 22 nM. For the same compound, the IC50 ([9]; read-out: Relative IC50) was 17 nM, the Ymin ([9]; SMS-MSN, minimum T/C) was 16.1% and the Ymin [10] was 16.5%. The “EFS T/C” value ([11]; 2.6 mg/kg) was 2.1, the EFS activity ([11]; 2.6 mg/kg) was “Int” and the “Estimate of median time to event” value ([11]; 2.6 mg/kg) was 22.9 days. The Median group response ([11]; 2.6 mg/kg) was “PD2 (if the TGD value >1.5, the mouse was considered PD2)”, the Response activity ([11]; 2.6 mg/kg) was “Int” and the “Tumor volume T/C” value ([11]; 2.6 mg/kg) was 0.31. For the same compound, the “Median RTV/hCD45 at end of study” value ([11]; 2.6 mg/kg) was over 4, the “EFS T/C” value ([11]; 5.2 mg/kg) was 3.7 and the EFS activity ([11]; 5.2 mg/kg) was “Int”. For the same compound, the “Estimate of median time to event” value ([11]; 5.2 mg/kg) was 39.3 days, the Median group response ([11]; 5.2 mg/kg) was “PD2 (if the TGD value >1.5, the mouse was considered PD2)” and the Response activity ([11]; 5.2 mg/kg) was “Int”. The “Tumor volume T/C” value ([11]; 5.2 mg/kg) was 0.19, the “Median RTV/hCD45 at end of study” value ([11]; 5.2 mg/kg) was over 4 and the “EFS T/C” value ([11]; 10.4 mg/kg) was over 3.9. For the same compound, the EFS activity ([11]; 10.4 mg/kg) was “Int”, the Median group response ([11]; 10.4 mg/kg) was “PD2 (if the TGD value >1.5, the mouse was considered PD2)” and the Response activity ([11]; 10.4 mg/kg) was “Int”. For the same compound, the “Tumor volume T/C” value ([11]; 10.4 mg/kg) was 0.11, the “Median RTV/hCD45 at end of study” value ([11]; 10.4 mg/kg) was 3.2 and the “EFS T/C” value ([11]; 20.8 mg/kg) was over 3.9. The EFS activity ([11]; 20.8 mg/kg) was “High”, the Median group response ([11]; 20.8 mg/kg) was “MCR” and the Response activity ([11]; 20.8 mg/kg) was “High”. For the same compound, the “Tumor volume T/C” value ([11]; 20.8 mg/kg) was 0.01, the “Median RTV/hCD45 at end of study” value ([11]; 20.8 mg/kg) was 0.0 and the IC50 ([12]; read-out: Absolute IC50) was 132 nM. The IC50 ([12]; read-out: Relative IC50) was 82 nM, the Ymin ([12]; CHLA-258, minimum T/C) was 18.8% and the Ymin ([13]; CHLA-119, minimum T/C) was 0.5%. For the same compound, the IC50 ([13]; read-out: Absolute IC50) was 22 nM, the IC50 ([13]; read-out: Relative IC50) was 22 nM and the “EFS T/C” value ([14]; 2.6 mg/kg) was 1.9. For the same compound, the EFS activity ([14]; 2.6 mg/kg) was “Low”, the “Estimate of median time to event” value ([14]; 2.6 mg/kg) was 38.2 days and the Median group response ([14]; 2.6 mg/kg) was “PD2 (if the TGD value >1.5, the mouse was considered PD2)”. For the same compound, the Response activity ([14]; 2.6 mg/kg) was “Int”, the “Tumor volume T/C” value ([14]; 2.6 mg/kg) was 0.38 and the “Median RTV/hCD45 at end of study” value ([14]; 2.6 mg/kg) was over 4. For the same compound, the “EFS T/C” value ([14]; 5.2 mg/kg) was over 2.1, the EFS activity ([14]; 5.2 mg/kg) was “Int” and the Median group response ([14]; 5.2 mg/kg) was “PD2 (if the TGD value >1.5, the mouse was considered PD2)”. For the same compound, the Response activity ([14]; 5.2 mg/kg) was “Int”, the “Tumor volume T/C” value ([14]; 5.2 mg/kg) was 0.38 and the “Median RTV/hCD45 at end of study” value ([14]; 5.2 mg/kg) was 2.2. The “EFS T/C” value ([14]; 10.4 mg/kg) was over 2.1, the EFS activity ([14]; 10.4 mg/kg) was “High” and the Median group response ([14]; 10.4 mg/kg) was “MCR”. For the same compound, the Response activity ([14]; 10.4 mg/kg) was “High”, the “Tumor volume T/C” value ([14]; 10.4 mg/kg) was 0.08 and the “Median RTV/hCD45 at end of study” value ([14]; 10.4 mg/kg) was 0.0. The “EFS T/C” value ([14]; 20.8 mg/kg) was over 2.1, the EFS activity ([14]; 20.8 mg/kg) was “High” and the Median group response ([14]; 20.8 mg/kg) was “MCR”. For the same compound, the Response activity ([14]; 20.8 mg/kg) was “High”, the “Tumor volume T/C” value ([14]; 20.8 mg/kg) was 0.02 and the “Median RTV/hCD45 at end of study” value ([14]; 20.8 mg/kg) was 0.0. The IC50 ([15]; read-out: Absolute IC50) was 43 nM, the IC50 ([15]; read-out: Relative IC50) was 35 nM and the Ymin ([15]; COG-E-352, minimum T/C) was 11.4%. It also gave an IC50 ([16]; read-out: Absolute IC50) of 10 nM, an IC50 ([16]; read-out: Relative IC50) of 9 nM and a Ymin ([16]; minimum T/C) of 6.6%.
